# How the values were obtained:
# Staphylococcus aureus [1] = assay: Antibacterial activity against Staphylococcus aureus ATCC 6538 by broth microdilution method; assay type: functional
# Procedure, shortened: (§1)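 CLSI broth microdilution on wild-type strains. E. coli ATCC 8739, P. aeruginosa ATCC 27853 and K. pneumoniae ATCC 10031 served as Gram-negatives. S. aureus ATCC 6538 and E. faecalis ATCC 19433 served as Gram-positives. H. pylori ATCC 700392 was tested as the […]. Ciprofloxacin was the reference drug. MIC is given in μM as the mean of three experiments.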
# Klebsiella pneumoniae [2] = assay: Antibacterial activity against Klebsiella pneumoniae ATCC 10031 by broth microdilution method; assay type: functional; procedure, shortened: as §1
# Helicobacter pylori = assay: Antibacterial activity against Helicobacter pylori ATCC 700392 by broth microdilution method; assay type: functional; procedure, shortened: as §1
# [3] = test system: Mycobacterium tuberculosis; assay: Antimycobacterial activity against Mycobacterium tuberculosis H37Rv incubated for 7 days by alamar blue assay; assay type: functional; conditions: 168 h, time 7 day
# Procedure, shortened: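 Two-fold serial dilutions in 7H9-S, with growth and sterile controls, incubated at 37 °C for 7 days. Alamar Blue then added and incubated overnight. MIC is the lowest concentration preventing the blue-to-pink change. Means of three experiments.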
# Enterococcus faecalis [4] = assay: Antibacterial activity against Enterococcus faecalis ATCC 19433 by broth microdilution method; assay type: functional; procedure, shortened: as §1
# Klebsiella pneumoniae [5] = assay: Potency index, ratio of nitazoxanide MIC to test compound MIC for antibacterial activity against Klebsiella pneumoniae ATCC 10031; assay type: functional
# Staphylococcus aureus [6] = assay: Potency index, ratio of nitazoxanide MIC to test compound MIC for antibacterial activity against Staphylococcus aureus ATCC 6538; assay type: functional
# Pseudomonas aeruginosa [7] = assay: Antibacterial activity against Pseudomonas aeruginosa ATCC 27853 by broth microdilution method; assay type: functional; procedure, shortened: as §1
# Escherichia coli [8] = assay: Antibacterial activity against Escherichia coli ATCC 8739 by broth microdilution method; assay type: functional; procedure, shortened: as §1
# Escherichia coli [9] = assay: Potency index, ratio of nitazoxanide MIC to test compound MIC for antibacterial activity against Escherichia coli ATCC 8739; assay type: functional
# Pseudomonas aeruginosa [10] = assay: Potency index, ratio of nitazoxanide MIC to test compound MIC for antibacterial activity against Pseudomonas aeruginosa ATCC 27853; assay type: functional
# RAW264.7 = assay: Cytotoxicity against mouse RAW264.7 cells at 25 ug/ml incubated for 48 hrs by MTT assay; assay type: toxicity, cell-based; conditions: raw264.7, 48 h, at 25 µg/mL
# Procedure, shortened: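 RAW 264.7 mouse macrophages were grown in RPMI with 10% FBS plus penicillin/streptomycin to 80–90% confluency. About 5000 cells/well were seeded on poly-L-lysine-coated plates and held 24 h at 37 °C, 5% CO2. Compound was added at 25 μg mL−1 for 48 h at 37 °C. MTT (0.5 mg mL−1) was added for 3 h, and formazan was read at 595 and 625 nm. Result is % inhibition.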
# [11] = Selectivity index, ratio of cytotoxicity against mouse RAW264.7 cells to MIC for Mycobacterium tuberculosis H37Rv; assay type: toxicity, cell-based; conditions: read-out: Selectivity Index
# Procedure, shortened: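 SI is cytotoxicity divided by the MABA MIC (μg mL⁻¹) against H37Rv. For cytotoxicity, RAW 264.7 cells were grown in RPMI with 10% FBS and penicillin/streptomycin. About 5000 cells per well were seeded on poly-L-lysine plates and held 24 h at 37 °C, 5% CO2. Compounds were added at 25 μg mL⁻¹ for 48 h, then MTT (0.5 mg mL⁻¹) for 3 h. Formazan was read at 595/625 nm and reported as % inhibition.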
# [12] = test system: Mycobacterium tuberculosis; assay: Potency index, ratio of ethambutol MIC to test compound MIC for antitubercular activity against Mycobacterium tuberculosis H37Rv; assay type: functional
# Enterococcus faecalis [13] = assay: Potency index, ratio of nitazoxanide MIC to test compound MIC for antibacterial activity against Enterococcus faecalis ATCC 19433; assay type: functional
# [14] = test system: Mycobacterium tuberculosis; assay: Potency index, ratio of nitazoxanide MIC to test compound MIC for antitubercular activity against Mycobacterium tuberculosis H37Rv; assay type: functional
SMILES,MIC (Staphylococcus aureus [1]),MIC (Klebsiella pneumoniae [2]),MIC (Helicobacter pylori),MIC [3],MIC (Enterococcus faecalis [4]),Ratio (Klebsiella pneumoniae [5]),Ratio (Staphylococcus aureus [6]),MIC (Pseudomonas aeruginosa [7]),MIC (Escherichia coli [8]),Ratio (Escherichia coli [9]),Ratio (Pseudomonas aeruginosa [10]),Cell growth inhibition (RAW264.7),selectivity ratio [11],Ratio [12],Ratio (Enterococcus faecalis [13]),Ratio [14]
O=C(Nc1ncc([N+](=O)[O-])s1)c1ccc(-n2cc(-c3ccccc3)nn2)cc1O,29.4 µM,39.2 µM,14.7 µM,> 25 µg/mL,19.6 µM,,,,,,,,,,,
CN1CCN(Cc2cn(-c3ccc(C(=O)Nc4ncc([N+](=O)[O-])s4)c(O)c3)nn2)CC1,4.49 µM,8.99 µM,6.74 µM,> 25 µg/mL,,<=20,25,144 µM,,,,,,,,
NNC(=O)c1ccncc1 [ISONIAZID],,,,0.05 µg/mL,,,,,,,,,,,,
COC(=O)c1cn(-c2ccc(C(=O)Nc3ncc([N+](=O)[O-])s3)c(O)c2)nn1,10.2 µM,5.12 µM,3.84 µM,> 25 µg/mL,,<=20,,15.4 µM,3.84 µM,20,,,,,,
O=C(Nc1ncc([N+](=O)[O-])s1)c1ccc(-n2cc(CN3C(=O)C(=O)c4cc(Br)ccc43)nn2)cc1O,0.87 µM,4.38 µM,3.5 µM,> 25 µg/mL,8.76 µM,<=20,25,5.26 µM,21 µM,,>50,,,,,
CC[C@@H](CO)NCCN[C@@H](CC)CO [ETHAMBUTOL],,,,1.56 µg/mL,,,,,,,,,,,,
O=C(Nc1ncc([N+](=O)[O-])s1)c1ccc(-n2cc(CO)nn2)cc1O,,88.3 µM,44.1 µM,> 25 µg/mL,132 µM,,,353 µM,,,,,,,,
[N-]=[N+]=Nc1ccc(C(=O)Nc2ncc([N+](=O)[O-])s2)c(O)c1,9.79 µM,313 µM,104 µM,3.12 µg/mL,26.1 µM,,,,4.89 µM,20,,28.53%,8,,,
CC(=O)Oc1cc(N=[N+]=[N-])ccc1C(=O)Nc1ncc([N+](=O)[O-])s1,11.5 µM,34.5 µM,11.5 µM,1.56 µg/mL,2.15 µM,,,91.9 µM,8.61 µM,,,17.54%,16,1.7,25,5
O=C(O)c1cn(-c2ccc(C(=O)Nc3ncc([N+](=O)[O-])s3)c(O)c2)nn1,85 µM,15.9 µM,21.2 µM,25 µg/mL,,,,10.6 µM,6.64 µM,,,27.5%,1,,,
Cc1ccc(-c2cn(-c3ccc(C(=O)Nc4ncc([N+](=O)[O-])s4)c(O)c3)nn2)cc1,1210 µM,,5.91 µM,25 µg/mL,75.8 µM,,,303 µM,7.1 µM,,,27.6%,1,,,
CC(=O)Oc1ccccc1C(=O)Nc1ncc([N+](=O)[O-])s1 [NITAZOXANIDE],104 µM,182 µM,13 µM,,156 µM,,,417 µM,104 µM,,,20.65%,4,,,
O=C(Nc1ncc([N+](=O)[O-])s1)c1ccc(-n2cc(CN3C(=O)C(=O)c4cc(Cl)ccc43)nn2)cc1O,,60.9 µM,4.75 µM,> 25 µg/mL,,,,,487 µM,,,,,,,

# From ChEMBL document CHEMBL5356992, “New nitazoxanide derivatives: design, synthesis, biological evaluation, and molecular docking studies as antibacterial and antimycobacterial agents” (RSC Med Chem, 2023)
